ChEMBL document CHEMBL3588770, “Novel spirohydantoin derivative as a potent multireceptor-active antipsychotic and antidepressant agent” (Bioorg Med Chem, 2015)
Calls of active or inactive are those of the source. The rule behind the calls is not given here.

Tests used:
[1] = system: Mus musculus; assay: In vivo partial agonist activity at 5HT1A receptor in CD-1 mouse assessed as change in body temperature at 10 mg/kg, ip measured after 30 mins (reference value: -0.1 degC); assay type: functional, organism-based
Summary of the method: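 Male CD-1 mice, 7-9 per dose, dosed i.p. Rectal temperature was recorded at 30, 60, 90 and 120 min. Results are the change from basal temperature taken at the start of the experiment.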

[2] = system: Mus musculus; assay: In vivo partial agonist activity at 5HT1A receptor in CD-1 mouse assessed as change in body temperature at 10 mg/kg, ip administered 15 mins after 5HT1A receptor antagonist WAY100635 injection measured after 30 mins (reference value: -0.1 degC); assay type: functional, organism-based
Summary of the method: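 Male CD-1 mice, 7-9 per dose. WAY 100635 (0.3 mg/kg) was given 15 min before the compound i.p. Rectal temperature was recorded 30 and 60 min after the compound, as the change from basal temperature.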

[3] = system: Mus musculus; assay: In vivo partial agonist activity at 5HT1A receptor in CD-1 mouse assessed as change in body temperature at 10 mg/kg, ip measured after 60 mins (reference value: -0.1 degC); assay type: functional, organism-based
Summary of the method: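 Male CD-1 mice, 7-9 per dose, compound suspended in 1% aqueous Tween 80 and given i.p. at 10 ml/kg. Rectal temperature was taken by thermometer 30, 60, 90 and 120 min after dosing. Change (Δt) is expressed against basal temperature measured at the start. Mean ± SEM, one-way ANOVA with Bonferroni test.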

[4] = system: Rattus norvegicus; assay: Induction of lower lip retraction in Wistar rat at 5 to 40 mg/kg, ip; assay type: functional, organism-based
[5] = system: Mus musculus; assay: Toxicity in Swiss albino mouse assessed as stimulation of spontaneous locomotor activity at 2.5 to 5 mg/kg, ip measured during 2-6 mins session; assay type: organism-based; conditions: in vivo
Summary of the method: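 Male Swiss albino mice, 8-10 per dose, received compound i.p. 60 min before testing. Each mouse was placed individually in a cage on an infrared activity monitor. Channel crossings (ambulation) were counted from 2 to 6 min, matching the forced swim test observation window.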

[6] = system: Mus musculus; assay: Antianxiety-like activity in Swiss albino mouse assessed as number of punished crossings at 0.312 to 5 mg/kg, ip by four-plate test; assay type: functional, organism-based
Summary of the method: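 Four-plate test in male Swiss albino mice, 8-10 per dose, dosed i.p. in Tween 80 vehicle. After 15-s habituation, a 0.8 mA, 0.5 s foot shock was given at each plate crossing, with a 3 s shock-free interval. Punished crossings were counted over a 1-min session.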

[7] = system: Mus musculus; assay: Toxicity in ip dosed CD-1 mouse assessed as minimum dose required for induction of catalepsy by bar test; assay type: organism-based; conditions: in vivo
Summary of the method: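 Male CD-1 mice, 10 per group, given compound i.p. (1% Tween 80 suspension). Forelimbs were placed on a horizontal rod 4 cm high at 30, 60 and 120 min. Catalepsy was scored up to 3 (≥60 s on bar). Minimum cataleptogenic dose is the lowest dose giving a mean score ≥1 at any of those times.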

SMILES: COc1ccccc1N1CCN(CCCCN2C(=O)NC3(CCCc4ccccc43)C2=O)CC1 (configuration not stated)
- deltaT [1]: -1.9 °C
- deltaT [2]: -1.1 °C
- deltaT [3]: -1.3 °C
- Activity [4]: inactive
- Activity [5]: Non-toxic
- Activity [6]: inactive
- Activity [7]: 30 mg/kg
